Test [1] addresses Integrin alpha-IIb/beta-3 (Homo sapiens, UniProt P05106+P08514). The experiment in a line: Affinity for platelet fibrinogen receptor, integrin alpha IIb/beta3.
Test [2] has as its target Integrin alpha-V/beta-3 (Homo sapiens, UniProt P05106+P06756). The experiment in a line: Affinity for vitronectin receptor, integrin alphaV-beta3. The test is classed as protein-complex assay. The method in brief: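 Competitive radioligand binding to human αVβ3, displacing [3H]SK&F 107260; Ki values are means of two to three separate experiments.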

12 molecules from ChEMBL document CHEMBL1130092, “Discovery of potent nonpeptide vitronectin receptor (alpha v beta 3) antagonists” (J Med Chem, 1997) can be followed below.

Each structure is given as a SMILES string. Bridge positions count the residues as written; N and C are the ends. Peptide text beside a SMILES is read from it.

Integrin alpha-IIb/beta-3, sequence (P05106 27-788 limits assumed): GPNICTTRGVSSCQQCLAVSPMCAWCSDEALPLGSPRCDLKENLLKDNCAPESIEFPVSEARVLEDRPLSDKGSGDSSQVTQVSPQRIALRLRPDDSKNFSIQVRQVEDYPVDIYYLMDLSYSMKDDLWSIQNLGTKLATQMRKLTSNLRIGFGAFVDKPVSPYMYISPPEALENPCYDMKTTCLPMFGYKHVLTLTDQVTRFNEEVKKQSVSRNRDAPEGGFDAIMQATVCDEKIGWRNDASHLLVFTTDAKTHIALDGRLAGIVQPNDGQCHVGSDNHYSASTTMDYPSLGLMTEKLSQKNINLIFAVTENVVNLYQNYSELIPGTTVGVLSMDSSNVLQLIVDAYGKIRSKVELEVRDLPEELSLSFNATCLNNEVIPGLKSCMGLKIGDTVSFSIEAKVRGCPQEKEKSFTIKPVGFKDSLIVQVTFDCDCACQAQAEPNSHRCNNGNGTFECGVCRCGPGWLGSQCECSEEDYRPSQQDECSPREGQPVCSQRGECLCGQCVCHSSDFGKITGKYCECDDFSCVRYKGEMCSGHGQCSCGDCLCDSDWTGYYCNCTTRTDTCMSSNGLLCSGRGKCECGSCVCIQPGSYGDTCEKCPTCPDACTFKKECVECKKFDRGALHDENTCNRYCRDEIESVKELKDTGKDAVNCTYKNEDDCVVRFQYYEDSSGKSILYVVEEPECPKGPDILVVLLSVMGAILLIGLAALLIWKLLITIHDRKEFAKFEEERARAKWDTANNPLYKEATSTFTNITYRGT
Integrin alpha-IIb/beta-3, sequence (P08514 32-887 limits assumed): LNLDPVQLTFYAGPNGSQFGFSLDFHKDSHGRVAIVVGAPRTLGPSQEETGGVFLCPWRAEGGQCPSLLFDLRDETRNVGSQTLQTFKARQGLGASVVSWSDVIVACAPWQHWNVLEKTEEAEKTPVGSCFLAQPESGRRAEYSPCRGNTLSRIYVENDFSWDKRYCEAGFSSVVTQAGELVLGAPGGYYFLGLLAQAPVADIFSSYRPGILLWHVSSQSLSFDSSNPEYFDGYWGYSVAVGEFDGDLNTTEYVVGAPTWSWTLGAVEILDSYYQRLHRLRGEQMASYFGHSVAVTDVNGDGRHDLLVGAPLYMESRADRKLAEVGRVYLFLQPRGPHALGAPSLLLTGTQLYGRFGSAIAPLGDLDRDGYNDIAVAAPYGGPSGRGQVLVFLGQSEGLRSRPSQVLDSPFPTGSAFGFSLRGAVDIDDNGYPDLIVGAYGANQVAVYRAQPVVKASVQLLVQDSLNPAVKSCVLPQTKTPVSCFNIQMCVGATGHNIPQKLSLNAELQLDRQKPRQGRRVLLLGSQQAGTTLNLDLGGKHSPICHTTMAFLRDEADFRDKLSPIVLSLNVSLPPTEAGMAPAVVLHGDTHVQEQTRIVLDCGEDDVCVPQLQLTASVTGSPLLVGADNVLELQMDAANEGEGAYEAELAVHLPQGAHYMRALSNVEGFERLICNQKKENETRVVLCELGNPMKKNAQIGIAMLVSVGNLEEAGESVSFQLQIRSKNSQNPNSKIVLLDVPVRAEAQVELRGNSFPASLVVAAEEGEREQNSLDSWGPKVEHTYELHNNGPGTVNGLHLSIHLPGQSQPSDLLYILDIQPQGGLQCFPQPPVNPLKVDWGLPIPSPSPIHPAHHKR
Integrin alpha-IIb/beta-3, sequence (P08514 891-1039 limits assumed): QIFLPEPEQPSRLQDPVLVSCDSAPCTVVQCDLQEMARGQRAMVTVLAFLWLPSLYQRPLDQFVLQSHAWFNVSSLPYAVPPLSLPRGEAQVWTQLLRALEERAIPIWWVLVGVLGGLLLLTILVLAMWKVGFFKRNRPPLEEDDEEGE
Integrin alpha-V/beta-3, sequence (P05106 27-788 limits assumed): as the sequence (P05106 27-788 limits assumed) above
Integrin alpha-V/beta-3, sequence (P06756 31-889 limits assumed): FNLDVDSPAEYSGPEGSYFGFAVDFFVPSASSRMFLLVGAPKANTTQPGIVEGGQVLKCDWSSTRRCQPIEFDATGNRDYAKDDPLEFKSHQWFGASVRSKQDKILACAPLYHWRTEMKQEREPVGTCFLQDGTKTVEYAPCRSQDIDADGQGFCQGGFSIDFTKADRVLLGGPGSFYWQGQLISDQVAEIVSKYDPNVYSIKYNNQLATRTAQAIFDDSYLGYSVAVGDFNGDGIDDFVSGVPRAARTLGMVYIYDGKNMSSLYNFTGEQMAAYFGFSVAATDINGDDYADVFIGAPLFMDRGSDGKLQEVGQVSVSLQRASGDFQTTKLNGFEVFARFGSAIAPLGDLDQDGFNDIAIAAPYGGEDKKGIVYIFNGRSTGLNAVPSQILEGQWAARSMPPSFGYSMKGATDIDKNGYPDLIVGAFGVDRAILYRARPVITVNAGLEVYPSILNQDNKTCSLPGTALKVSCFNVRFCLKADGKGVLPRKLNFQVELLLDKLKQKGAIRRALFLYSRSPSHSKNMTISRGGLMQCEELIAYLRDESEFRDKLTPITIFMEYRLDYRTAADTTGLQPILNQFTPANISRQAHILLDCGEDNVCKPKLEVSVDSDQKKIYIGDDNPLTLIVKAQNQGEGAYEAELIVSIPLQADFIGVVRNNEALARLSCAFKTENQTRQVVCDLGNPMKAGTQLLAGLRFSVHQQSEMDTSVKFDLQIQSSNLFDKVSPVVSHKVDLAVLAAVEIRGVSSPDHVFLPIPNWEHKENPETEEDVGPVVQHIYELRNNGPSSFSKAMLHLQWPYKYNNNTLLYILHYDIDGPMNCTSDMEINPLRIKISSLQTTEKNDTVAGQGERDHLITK
Integrin alpha-V/beta-3, sequence (P06756 891-1048 limits assumed): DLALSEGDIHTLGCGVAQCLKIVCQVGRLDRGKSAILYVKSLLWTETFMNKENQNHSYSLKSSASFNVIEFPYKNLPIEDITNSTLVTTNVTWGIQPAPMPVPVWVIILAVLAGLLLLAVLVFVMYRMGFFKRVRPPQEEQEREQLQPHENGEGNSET

For `N/C1=N/CCC[C@H](N)C(=O)NCC(=O)N[C@@H](CC(=O)O)C(=O)N[C@@H](CO)C(=O)N[C@@H](Cc2ccccc2)C(=O)NCC(=O)N1` (H-RGDSFG; lactam 1-C), the Ki (usually a measure of affinity in units of concentration, obtained from inhibition or displacement) in test [1] came out at 75000 nM; in test [2], 10 nM.
`N=C(N)c1ccc(NC(=O)c2ccc3c(c2)CN(CCc2ccccc2)C(=O)C(CC(=O)O)N3)cc1` (stereo not given) returned an inhibitory constant (Ki) in test [2] of 56000 nM.
Turning to `CC(=O)C[C@@H]1NC(=O)[C@@H](Cc2ccccc2)NC(=O)[C@H](C(C)C)NC(=O)[C@H](CCCN=C(N)N)NC(=O)CNC1=O`, the inhibitory constant (Ki) in test [1] is 42000 nM; in test [2] it was 10 nM.
`CN1Cc2cc(C(=O)N3CCN(c4ccccc4)CC3)ccc2NC(CC(=O)O)C1=O` (stereo not given) displayed an inhibitory constant (Ki) in test [1] of over 100000 nM.
Consider `CN1Cc2cc(C(=O)NCc3nc4ccccc4[nH]3)ccc2NC(CC(=O)O)C1=O` (stereo not given), for which the Ki in test [1] stood at 30000 nM; in test [2] it was 24 nM.
The molecule `CN1C(=O)c2ccccc2SSc2ccccc2NC(=O)[C@H](CC(=O)O)NC(=O)CNC(=O)[C@@H]1CCCN=C(N)N` [SKF-107260] showed an inhibitory constant (Ki) in test [2] of 3.5 nM.
`CN1Cc2cc(C(=O)N3CCN(c4ccncc4)CC3)ccc2NC(CC(=O)O)C1=O` (stereo not given): the Ki in test [1] worked out at 8 nM; in test [2] it was 1000 nM.
On the same counts, the results for `CN1Cc2cc(C(=O)NCc3nc4ccccc4[nH]3)ccc2N[C@@H](CC(=O)O)C1=O` are 52000 nM and 15 nM.
In the case of `CN(C(=O)c1ccccc1)[C@@H](CCCNC(=N)N)C(=O)NCC1=CC(CC(=O)O)C(=O)N(c2ccccc2)CC1` (stereo not given in full), the inhibitory constant (Ki) in test [2] was found to be 50 nM. In other words, the double-digit nanomolar range.
`CN1Cc2cc(C(=O)NCCc3nc4ccccc4[nH]3)ccc2NC(CC(=O)O)C1=O` (stereo not given): the Ki in test [1] is over 50000 nM; in test [2] it was 1100 nM.
On to `CN1Cc2cc(C(=O)Nc3nc4ccccc4[nH]3)ccc2NC(CC(=O)O)C1=O` (stereo not given), for which the Ki was over 50000 nM in test [1] and 1150 nM in test [2].
On the same counts, the results for `N=C(N)c1cccc(NC(=O)c2ccc3c(c2)CN(CCc2ccccc2)C(=O)C(CC(=O)O)N3)c1` (stereo not given) are 4500 nM and 510 nM.
